Legend:
[1] = system: GBM PDX lines; assay: BAPTA calcium chelation before MED2; type: cell-based, human; details: BAPTA pretreatment, low concentrations, 5-hour CTL2/MED2; X1441, JX39, JX59
How it was run: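 Cells were pretreated with BAPTA-AM and then exposed to CTL2 or MED2 for 5 h, at 2.5 μM for X1441 and 5 μM for JX39 and JX59, with relative viability as read-out. For SYTOX, cells were pretreated with 50μM BAPTA and given peptide for 1.5 h. Percent SYTOX-positive cells was scored on the Xcyto10 image cytometer at 4X. Analysis used two-way ANOVA with Tukey's test.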

[2] = system: normal human astrocytes (NHAs); assay: Cell viability; type: cell-based; details: CellTiter-Glo, 72 h
How it was run: (§1)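 1 × 10^4 Trypan blue-counted live cells were plated in 90 μL medium in 4 replicates; PDX cells were kept in neurosphere medium and NHAs in standard medium. Peptide (PBS-reconstituted, added as 10X in medium) went on 2 h after plating. CellTiter-Glo ATP luminescence was read at 72 h. MED2 RLU was normalized to CTL2 (5 μM for 1–5 μM; 10 μM for 10 μM). GI50 was interpolated from a standard curve.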

[3] = system: JX22 (mesenchymal GBM PDX); assay: Cell viability; type: cell-based, human; details: JX22, 10μM MED2, normalized to 10μM CTL2, 72 h, n=4
How it was run: as §1

[4] = system: XD456 (proneural GBM PDX); assay: Cell viability; type: cell-based, human; details: XD456, 2.5μM MED2, 72 h, n=4
How it was run: as §1

[5] = system: PARP1 cleavage in XD456; assay: PARP1 cleavage immunoblot; type: cell-based, human; details: XD456, 3μM MED2, 5 and 24 hours
[6] = system: X1441 (proneural GBM PDX); assay: Cell viability; type: cell-based, human; details: X1441, 2.5μM MED2, 72 h, n=4
How it was run: as §1

[7] = system: caspase 3/7 activation in GBM cells; assay: Caspase 3/7 activation; type: cell-based, human
How it was run: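 Cells pretreated with 1–200μM QVD-OPh or 100μM Z-VAD-FMK received MED2 or CTL2. They were lifted with their media and stained for 30 min at RT with CellEvent green caspase 3/7 dye, Annexin-V AlexaFluor 647 and SYTOX orange in Annexin-V binding buffer. Imaging was on Xcyto10 at 4X with channel compensation. Read-out was mean caspase fluorescence per cell relative to CTL2 (n>5000 cells).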

[8] = system: JX12 (classical GBM PDX); assay: Cell viability; type: cell-based, human; details: JX12, 5μM MED2, normalized to 5μM CTL2, 72 h, n=4
How it was run: as §1

[9] = system: intracellular calcium in XD456; assay: Fluo-4 calcium imaging; type: cell-based, human; details: XD456, 3μM, serial imaging over two hours
How it was run: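 1 × 10^5 XD456 cells were attached in 24-well plates and loaded at 37C for 1.5 h in 1X Fluo-4 direct calcium assay buffer with 5mM probenecid. SYTOX and then 3μM CTL2 or MED2 were added. Serial live images, including one taken before peptide, were acquired at 10X on an EVOS FL using GFP and RFP channels.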

[10] = system: JX39 (classical GBM PDX); assay: Cell viability; type: cell-based, human; details: JX39, 5μM MED2, normalized to 5μM CTL2, 72 h, n=4
How it was run: as §1

[11] = system: JX59 (mesenchymal GBM PDX); assay: Cell viability; type: cell-based, human; details: JX59, 10μM MED2, normalized to 10μM CTL2, 72 h, n=4
How it was run: as §1

[12] = system: GBM PDX lines (proneural, classical, mesenchymal subtypes); assay: Cell viability, statements for groups of GBM PDX lines; type: cell-based, human; details: multiple PDX subtypes, 5μM CTL2/MED2, 9 hours, p>0.05
[13] = system: JX14 (classical GBM PDX); assay: Cell viability; type: cell-based, human; details: JX14, 10μM MED2, normalized to 10μM CTL2, 72 h, n=4
How it was run: as §1

[14] = system: XD456; assay: Time-lapse imaging and SYTOX uptake; type: cell-based, human; details: XD456, 3μM, time-lapse imaging
How it was run: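 XD456 cells were given 3μM MED2 and tracked by time-lapse still frames at 10X. For membrane permeabilization, cells received 5μM CTL2 or MED2 and were imaged every 5 min for 125 min at 20X. Imaging was on CellInsight CX7 in a heated CO2 chamber using Hoechst and SYTOX orange channels. Mean SYTOX intensity per cell was scored from n>400 cells.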

[15] = system: X1016 PDX implanted into the brain of athymic nude mice; assay: In vivo MED2-CY7 accumulation in orthotopic GBM PDX; set-up: species or system mouse; details: tail-vein, 3 hours, Pearl / Odyssey CLx imaging
How it was run: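 6-week-old female athymic nude mice were stereotactically implanted with 5 × 10^5 X1016 cells into the caudate putamen 1 week before dosing. They were sorted by bioluminescence for similar tumor burden and randomized, unblinded, to two doses of Cy7-labeled peptide. Peptide in 100 μL saline went by tail vein, with sacrifice at 3 h. Brains were formalin-fixed, cut into 5 mm coronal slices and imaged on Pearl. Paraffin sections were H&E-stained or imaged on Odyssey CLx at […].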

[16] = system: athymic nude mice; assay: In vivo MED2-CY7 biodistribution, tumor-naïve mice; set-up: species or system mouse; details: 3 hours

CC(=O)OCOC(=O)CN(CC(=O)OCOC(C)=O)c1ccccc1OCCOc1ccccc1N(CC(=O)OCOC(C)=O)CC(=O)OCOC(C)=O [BAPTA, BAPTA-AM]
protection against MED2 cytotoxicity [1]: no protective effects

CC(C)C[C@H](NC(=O)[C@H](CCCCN)NC(=O)[C@H](Cc1ccccc1)NC(=O)[C@H](CO)NC(=O)[C@H](CCCCN)NC(=O)[C@H](CCCCN)NC(=O)[C@H](Cc1ccccc1)NC(=O)[C@H](CO)NC(=O)[C@H](Cc1ccccc1)NC(=O)[C@H](CCCNC(=N)N)NC(=O)[C@H](CCCCN)NC(=O)[C@H](CCCCN)NC(=O)[C@H](CCCCN)NC(=O)[C@H](CCCCN)NC(=O)[C@H](CCCCN)NC(=O)[C@@H](N)CSC1CC(=O)N(CCC(=O)N[C@@H](Cc2ccc(O)cc2)C(=O)NCC(=O)N[C@@H](CCCNC(=N)N)C(=O)N[C@@H](CCCCN)C(=O)N[C@@H](CCCCN)C(=O)N[C@@H](CCCNC(=N)N)C(=O)N[C@@H](CCCNC(=N)N)C(=O)N[C@@H](CCC(N)=O)C(=O)N[C@@H](CCCNC(=N)N)C(=O)N[C@@H](CCCNC(=N)N)C(=O)N[C@@H](CCCNC(=N)N)C(N)=O)C1=O)C(=O)N[C@@H](CO)C(=O)NCC(=O)N[C@@H](Cc1ccccc1)C(=O)N[C@@H](CO)C(=O)N[C@@H](Cc1ccccc1)C(=O)N[C@@H](CCCCN)C(=O)N[C@@H](CCCCN)C(=O)N[C@@H](CC(N)=O)C(=O)N[C@@H](CCCCN)C(=O)N[C@@H](CCCCN)C(N)=O (some centres unmarked) [MED2]
change in NHA viability ([2]; 5μM and 10μM): increases in viability
toxicity in NHAs ([2]; 10μM): no toxicity
reduction in viability [3]: > 50%
reduction in viability [4]: > 50%
PARP1 cleavage pattern [5]: loss of both 122kD and 89kD bands with the formation of an approximately 72 kD band
reduction in viability [6]: > 50%
caspase 3/7 activation compared with CTL2 ([7]; MED2 treatment, P<0.001, n>5000): increased caspase 3/7 activation
reduction in viability [8]: > 50%
Fluo-4 intensity (intracellular calcium) [9]: increased within minutes
reduction in viability [10]: > 50%
reduction in viability [11]: > 50%
inhibition of viability in adherent vs suspension cells [12]: equally effective
reduction in viability [13]: > 50%
onset of morphological effects and signs of cellular injury [14]: ≤ 1 hour

CC(C)[C@H](NC(=O)c1ccc2ccccc2n1)C(=O)N[C@@H](CC(=O)O)C(=O)COc1c(F)cccc1F [QVD-OPh, reference compound]
reduction in MED2-induced caspase 3/7 activation ([7]; doubled QVD-OPh (200μM), n>5000): 50%

KKKKKRFSFKKSFKLSGFSFKKNKK-LC- K(Lumiprobe CY7) [MED2-CY7]
fluorescence in tumor-burdened regions of the brain compared to normal brain [15]: substantial increases
organs with greatest fluorescence intensity per mg tissue ([16]; 5 or 10 nanomoles, tail-vein, LI-COR Pearl, n=3 per dose group): kidney, liver, small and large intestines
brain partitioning ([16]; 5 or 10 nanomoles, tail-vein, n=3 per dose group): only a small percentage of total peptide reaching the brain
increase in brain (periventricular) fluorescence per mg tissue, 10nmol vs 5nmol ([16]; tail-vein injection, tumor-naïve nude mice, Pearl imaging, n=3, p=0.026): greater than threefold
